Measurements collected from several papers.
Lines come from different studies, so protocols differ.
FPR1: fMet-Leu-Phe receptor (FPR1, Homo sapiens, UniProt P21462)
SLC6A2: Sodium-dependent noradrenaline transporter (SLC6A2, Homo sapiens, UniProt P23975)
DNA dC->dU-editing enzyme APOBEC-3B: DNA dC->dU-editing enzyme APOBEC-3B (Homo sapiens, UniProt Q9UH17)

Compound | target | test | system | conditions | inhibition
Oc1cccc(Nc2nc(-c3ccc(F)cc3F)cs2)c1 | Muscarinic acetylcholine receptor M5 (CHRM5, Homo sapiens, UniProt P08912) | cell-free assay | – | 10 µM | -24.9%
COc1ccccc1-c1c(C(F)(F)F)oc2cc(OC(=O)c3ccco3)ccc2c1=O | FPR1 | calcium signal, antagonist | – | 50 µM | 100%
Fc1ccc(C(c2ccc(F)cc2)c2nnnn2CCCCN2CCN(CCCc3ccccc3)CC2)cc1 | SLC6A2 | transporter uptake, inhibitor | HEK293 | 1 µM | 86.4%
COc1ccccc1-c1c(C)oc2cc(OC(=O)c3cccs3)ccc2c1=O | FPR1 | calcium signal, antagonist | – | 50 µM | 100%
CCN(CC)c1ccc(C2=NNC(=O)CC2C)cc1[N+](=O)[O-] (centres unmarked) | 3',5'-cyclic-AMP phosphodiesterase 4B (PDE4B, Homo sapiens, UniProt Q07343) | enzyme activity, inhibitor | – | 0.1 µM | 21%
c1ccc(CCC2CCN(CCCCn3nnnc3C(c3ccccc3)c3ccccc3)CC2)cc1 | SLC6A2 | transporter uptake, inhibitor | HEK293 | 1 µM | 82.8%
OCC1OC(Oc2cc(O)cc(/C=C/c3ccc(O)cc3)c2)C(O)C(O)C1O (centres unmarked) | DNA dC->dU-editing enzyme APOBEC-3B | enzyme activity, inhibitor, fluorescence | – | 100 µM | 31.5%
Cc1c(COc2c(F)cc(F)cc2F)c2c(n1C)C(=O)C=C(NCCCN)C2=O | Ribosyldihydronicotinamide dehydrogenase [quinone] (NQO2, Homo sapiens, UniProt P16083) | cell-free assay, inhibitor | – | 1 µM | 97%
CNC(=O)c1cc(Oc2ccc(NC(=O)Nc3ccc(Cl)c(C(F)(F)F)c3)cc2)ccn1 | Fibroblast growth factor receptor 1 (FGFR1, Homo sapiens, UniProt P11362, V561M) | cell-free assay | – | 10 µM | 84%
Clc1ccc(C(c2ccccc2)c2nnnn2CCCCN2CCC(Cc3ccc(Cl)c(Cl)c3)CC2)cc1 (centres unmarked) | SLC6A2 | transporter uptake, inhibitor | HEK293 | 1 µM | 58.9%
CC(=O)c1nn(CC(=O)N2C[C@H](F)C[C@H]2C(=O)Nc2cccc(Br)n2)c2ccc(-c3cnc(C)nc3)cc12 | Plasma kallikrein (KLKB1, Homo sapiens, UniProt P03952) | enzyme activity, inhibitor | – | 10 µM | 20.8%
O=C(Oc1ccc2c(=O)c(-c3ccccc3)c(C(F)(F)F)oc2c1)c1cccs1 | FPR1 | calcium signal, antagonist | – | 50 µM | 90%
CCN1CCN(Cc2ccc(NC(=O)c3ccc(C)c(Oc4ccnc5[nH]ccc45)c3)cc2C(F)(F)F)CC1 | Serine/threonine-protein kinase WNK4 (WNK4, Homo sapiens, UniProt Q96J92) | target engagement in cells, inhibitor, chemoproteomics | Huh-7 | 1 µM | -11.5%
CC(=O)N[C@H]1CSSC[C@@H](C(=O)N[C@@H](Cc2c[nH]c3ccccc23)C(N)=O)NC(=O)[C@H](Cc2ccccc2)NC(=O)[C@H](CCCNC(=N)N)NC1=O | Melanocortin receptor 4 (MC4R, Homo sapiens, UniProt P32245) | ligand displacement, radioligand | – | 10 µM, 40 min | 0%
COC(=O)Nc1nc2ccc(C(=O)c3cccs3)cc2[nH]1 | DNA dC->dU-editing enzyme APOBEC-3B | enzyme activity, inhibitor, fluorescence | – | 100 µM | 25.9%
Cc1oc2cc(OC(=O)c3ccco3)ccc2c(=O)c1-c1nc2ccccc2n1C | FPR1 | calcium signal, antagonist | – | 50 µM | 100%
Fc1ccc(C(c2ccc(F)cc2)c2nnnn2CCCN2CCC(CCCc3ccccc3)CC2)cc1 | SLC6A2 | transporter uptake, inhibitor | HEK293 | 1 µM | 23.8%
COc1cc(/C=C/C(=O)CC(=O)/C=C/c2ccc(O)c(OC)c2)ccc1O | DNA dC->dU-editing enzyme APOBEC-3B | enzyme activity, inhibitor, fluorescence | – | 100 µM | 75.2%
Nc1c(Cl)cccc1C(=O)Nc1ccccc1C(=O)O | srtA (Staphylococcus aureus, UniProt Q2FV99) | enzyme activity, inhibitor | – | 200 µM | 100%
CC/C(=N\NC(=O)NCc1cccc(O)c1)c1ccc(O)c(C)c1O | Fibroblast growth factor receptor 4 (FGFR4, Homo sapiens, UniProt P22455, V550E) | enzyme activity, inhibitor | – | 0.1 µM | 1.5%
Cc1oc2cc(OC(=O)c3ccco3)ccc2c(=O)c1-c1ccccc1 | FPR1 | calcium signal, antagonist | – | 50 µM | 100%
Fc1ccc(C(c2ccc(F)cc2)c2nnnn2CCCCN2CCC(CCCc3ccccc3)CC2)cc1 | SLC6A2 | transporter uptake, inhibitor | HEK293 | 1 µM | 48%
O=C(Oc1ccc2c(=O)c(-c3ccccc3Cl)c(C(F)(F)F)oc2c1)c1cccs1 | FPR1 | calcium signal, antagonist | – | 50 µM | 100%
Clc1ccc(C(c2ccccc2)c2nnnn2CCCN2CCC(CCCc3ccccc3)CC2)cc1 (centres unmarked) | SLC6A2 | transporter uptake, inhibitor | HEK293 | 1 µM | 72.8%
Cc1ccc(Nc2nccc(N(C)c3ccc4c(C)n(C)nc4c3)n2)cc1S(N)(=O)=O | Serine/threonine-protein kinase Chk2 (CHEK2, Homo sapiens, UniProt O96017, R145W) | enzyme activity, inhibitor | – | 0.3 µM | -4%
Clc1ccc(C(c2ccccc2)c2nnnn2CCCCN2CCN(CCc3ccccc3)CC2)cc1 (centres unmarked) | SLC6A2 | transporter uptake, inhibitor | HEK293 | 1 µM | 47.6%
Cc1nnc2sc(C(=O)NCc3ccc(S(=O)(=O)C(F)(F)F)cc3)c(N)c2c1C | Glutamate receptor ionotropic, NMDA 1 (Grin1, Rattus norvegicus, UniProt P35439) | ligand displacement, radioligand | – | 10 µM | 14%
Fc1ccc(C(c2ccc(F)cc2)c2nnnn2CCCCN2CCC(Cc3ccccc3)CC2)cc1 | SLC6A2 | transporter uptake, inhibitor | HEK293 | 1 µM | 81%
O=c1c(-c2ccc(O)cc2)coc2c(OC3OC(CO)C(O)C(O)C3O)c(O)ccc12 (centres unmarked) | DNA dC->dU-editing enzyme APOBEC-3B | enzyme activity, inhibitor, fluorescence | – | 100 µM | 37.5%
